# Data reported in ChEMBL document CHEMBL1154130, “Synthesis and biological activities of thio-avarol derivatives” (J Nat Prod, 2008).
# Activity calls are given as the source filed them. No cut-off for these calls is given here.
# Assays:
# [1] = tested on: Bacillus spizizenii; experiment: Antimicrobial activity against Bacillus subtilis subsp. spizizenii DMS 347 after 48 hrs by serial dilution method; type: functional
# Summary of the method: (§1)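 Bacteria grown as liquid cultures in nutrient broth at 37 °C. […] Growth was scored after 48 h of incubation.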
# [2] = tested on: Micrococcus luteus; experiment: Antimicrobial activity against Micrococcus luteus DMS 348 after 48 hrs by serial dilution method; type: functional; summary of the method: as §1
# [3] = tested on: Escherichia coli; experiment: Antimicrobial activity against Escherichia coli DSM 498 after 48 hrs by serial dilution method; type: functional, organism-based; summary of the method: as §1
# [4] = molecular target: Acetylcholinesterase (Homo sapiens) (UniProt P22303)
# Acetylcholinesterase (Homo sapiens), sequence (P22303 whole entry): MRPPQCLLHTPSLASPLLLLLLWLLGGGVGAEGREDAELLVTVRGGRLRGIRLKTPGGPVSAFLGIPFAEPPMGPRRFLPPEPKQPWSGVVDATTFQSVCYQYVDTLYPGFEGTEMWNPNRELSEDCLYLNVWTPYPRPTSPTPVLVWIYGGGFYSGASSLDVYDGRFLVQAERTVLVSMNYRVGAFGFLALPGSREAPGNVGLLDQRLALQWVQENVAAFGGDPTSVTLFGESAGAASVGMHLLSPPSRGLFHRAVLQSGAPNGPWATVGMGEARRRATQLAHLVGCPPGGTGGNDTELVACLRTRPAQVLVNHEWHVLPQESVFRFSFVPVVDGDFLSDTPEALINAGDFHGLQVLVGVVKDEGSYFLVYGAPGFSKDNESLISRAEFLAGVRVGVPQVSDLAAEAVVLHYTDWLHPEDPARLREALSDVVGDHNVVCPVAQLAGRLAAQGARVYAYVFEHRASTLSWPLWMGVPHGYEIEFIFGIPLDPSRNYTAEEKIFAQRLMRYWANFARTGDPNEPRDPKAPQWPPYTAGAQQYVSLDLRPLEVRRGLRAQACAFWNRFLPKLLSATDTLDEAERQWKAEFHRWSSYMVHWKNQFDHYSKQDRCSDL
# [5] = tested on: Artemia salina; experiment: Toxicity against Artemia salina after 24 hrs; type: organism-based; settings: in vivo
# Summary of the method: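 Freshly hatched Artemia salina larvae (10 per test) in 5 mL artificial seawater; compounds dissolved in DMSO, tested at final 100, 10 and 1 ppm, in triplicate. Surviving shrimps counted after 24 h; LD50 with 95% confidence intervals by Finney probit analysis, reported in ppm.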
# [6] = tested on: Saccharomyces cerevisiae; experiment: Antimicrobial activity against Saccharomyces cerevisiae DMS 70449 after 48 hrs by serial dilution method; type: functional
# [7] = tested on: Radical scavenging activity; experiment: Antioxidant activity assessed as DPPH radical scavenging activity; type: functional
# Summary of the method: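 Compounds were tested in MeOH at 5, 10, 20, 50 and 100 µM with DPPH at 0.1 mM final. Absorbance at 517 nm was read after 30 min. Percent radical inhibition was plotted to give the IC50, the concentration scavenging 50% of DPPH. Trolox was the positive control.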
Compound,MIC [1],MIC [2],Activity [3],"MIC ([1]; DMS 347, 48 h)",MIC [4],LC50 [5],MIC [6],IC50 ([7]; read-out: IC50),"MIC ([2]; DMS 348, 48 h)",IC50 [7],"MIC ([6]; DMS 70449, 48 h)"
GENTAMICIN,1 µg/mL,10 µg/mL,,,,,,,,,
CC1=CCC[C@H]2[C@](C)(Cc3cc(O)ccc3O)[C@@H](C)CC[C@]12C [AVAROL],,,inactive,25 µg/mL,10 µg,0.18 ppm,inactive,18 µM,10 µg/mL,,
CC1=CCC[C@H]2[C@](C)(CC3=CC(=O)C(S[C@H]4CC[C@@]5(C)C(=CC[C@H]6[C@@H]7CC[C@H]([C@H](C)CCCC(C)C)[C@@]7(C)CC[C@@H]65)C4)=CC3=O)[C@@H](C)CC[C@]12C,inactive,inactive,inactive,,> 10 µg,Not Active,inactive,,,Not Active,
CC1=CCC[C@H]2[C@](C)(Cc3cc(O)cc(Sc4cccc(C(=O)O)c4)c3O)[C@@H](C)CC[C@]12C,,,inactive,10 µg/mL,1 µg,14.73 ppm,inactive,31.8 µM,10 µg/mL,,
NYSTATIN,,,,,,,100 µg/mL,,,,
CC1=CCC[C@H]2[C@](C)(Cc3cc(O)cc(Sc4ccccc4CO)c3O)[C@@H](C)CC[C@]12C,inactive,inactive,inactive,,10 µg,> 50 ppm,inactive,25.3 µM,,,
CC1=CCC[C@H]2[C@](C)(CC3=CC(O)C(S[C@H]4CC[C@@]5(C)C(=CC[C@H]6[C@@H]7CC[C@H]([C@H](C)CCCC(C)C)[C@@]7(C)CC[C@@H]65)C4)=CC3O)[C@@H](C)CC[C@]12C (stereo partly specified),,,,,,Not Active,,71.4 µM,,,
CC1=CCC[C@H]2[C@](C)(Cc3cc(O)c(SC(C)C(=O)O)cc3O)[C@@H](C)CC[C@]12C (stereo partly specified),,inactive,inactive,10 µg/mL,1 µg,> 50 ppm,inactive,35.3 µM,,,
CC1=CCC[C@H]2[C@](C)(Cc3cc(O)cc(SC(C)C(=O)O)c3O)[C@@H](C)CC[C@]12C (stereo partly specified),,inactive,inactive,10 µg/mL,1 µg,27.25 ppm,inactive,34.6 µM,,,
Cc1c(C)c2c(c(C)c1O)CCC(C)(C(=O)O)O2 (stereo unspecified) [TROLOX],,,,,,,,25.8 µM,,,
CC1=CCC[C@H]2[C@](C)(CC3=CC(O)C(S[C@H]4CC[C@@]5(C)C(=CC[C@H]6[C@@H]7CC[C@H]([C@H](C)CCCC(C)C)[C@@]7(C)CC[C@@H]65)C4)=C(S[C@H]4CC[C@@]5(C)C(=CC[C@H]6[C@@H]7CC[C@H]([C@H](C)CCCC(C)C)[C@@]7(C)CC[C@@H]65)C4)C3O)[C@@H](C)CC[C@]12C (stereo partly specified),inactive,inactive,inactive,,> 10 µg,Not Active,inactive,41.5 µM,,,
CC1=CCC[C@H]2[C@](C)(CC3=CC(=O)C=CC3=O)[C@@H](C)CC[C@]12C [AVARONE],,,inactive,10 µg/mL,1 µg,0.14 ppm,inactive,32.1 µM,1 µg/mL,,
CC1=CCC[C@H]2[C@](C)(Cc3cc(O)cc(Sc4nc5ccccc5s4)c3O)[C@@H](C)CC[C@]12C,inactive,,inactive,,10 µg,Not Active,,29.5 µM,0.01 µg/mL,,100 µg/mL
CC1=CCC[C@H]2[C@](C)(Cc3cc(O)c(Sc4nc5ccccc5s4)cc3O)[C@@H](C)CC[C@]12C,inactive,inactive,inactive,,> 10 µg,Not Active,inactive,31.2 µM,,,
